# A selection: hits, their analogues and other compounds. The true share with any hit is near 2.7%.
# RBBP9 inhibitor: human RBBP9 inhibitors, primary screen, biochemical, fluorescence polarization, FP-Rh probe, HTS; recombinant RBBP9; Serine hydrolase RBBP9 (Homo sapiens), O75884; inhibition, % at 7.94 µM; AID 1515, 2009; 0.2% of 220,000 active;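 active = inhibition above the campaign mean of all tested compounds plus 3 SD, cut at about 14% in these data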;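 note: plate controls were DMSO wells with RBBP9 for no effect and wells lacking RBBP9 protein for full effect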
# Target sequence (O75884 whole entry, looked up): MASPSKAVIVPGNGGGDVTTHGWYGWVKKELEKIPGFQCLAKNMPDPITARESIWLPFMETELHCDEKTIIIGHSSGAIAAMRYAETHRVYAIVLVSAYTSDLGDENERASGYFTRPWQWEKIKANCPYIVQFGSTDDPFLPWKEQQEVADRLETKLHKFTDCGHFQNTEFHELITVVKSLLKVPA
#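 Assay system: recombinant human RBBP9; Reagent: Serine-hydrolase probe FP-Rh, 375 nM pre-mixing; Doses: 7.94 µM single dose, 0.794% DMSO; Incubation: 30 min then 45 min, 25 °C; Detection: fluorescence polarization (mP), excitation 525 nm, emission 598 nm; Evaluation: percent inhibition from mP, scaled between DMSO and no-protein wells.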
# SIAE inh: human SIAE inhibitors, primary screen, biochemical, fluorescence polarization, FP-Rh probe, 1536-well HTS; Sialate O-acetylesterase (Homo sapiens), Q9HAT2; SIAE FP-Rh probe binding; inhibition, % at 9.66 µM; 0.69% of 370,000 active; AID 1053197, 2014;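 active = inhibition above a cutoff: mean of compounds within the control limits plus 3 SD of those, cut at about 17% in these data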;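 note: 0% = plate median of compound wells and 100% = probe without SIAE protein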
# GSTO1 inh: inhibitors of recombinant GSTO1, primary screen, counter-screen for RBBP9 inhibitor project, biochemical, fluorescence polarization. inhibition, % at 5.96 µM. Glutathione S-transferase omega-1 (Homo sapiens), P78417. activity-based probe fluorescence polarization. 1.1% of 300,000 active;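 active = inhibition above the campaign mean inhibition plus 3 SD, cut at about 35% in these data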;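 note: 0% = GSTO1-1 with DMSO and 100% = wells lacking GSTO1-1 enzyme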
# PAD4 inh: human PAD4 inhibitors, primary screen, biochemical, fluorescence polarization, 1536-well format. Protein-arginine deiminase type-4 (Homo sapiens), Q9UM07. recombinant PAD4, RCA probe fluorescence polarization. inhibition, % at 6.36 µM. 0.41% of 330,000 active;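 active = percent inhibition above a cutoff equal to the mean of all tested compounds plus 3 SD, cut at about 15% in these data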;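 note: 0% = PAD4 with RCA probe and DMSO and 100% = probe without PAD4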
# PRMT1 FP inh: PRMT1 methyltransferase inhibitors, primary screen, biochemical, fluorescence polarization; Protein arginine N-methyltransferase 1 (Homo sapiens), Q99873; recombinant PRMT1, activity-based probe fluorescence polarization; inhibition, % at 2.79 µM; 1.3% of 370,000 active;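 active = inhibition above about 21% made by adding two undisclosed values, limit read from the data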
# SIAE inh conf: human SIAE inhibitors, retest, confirmation, biochemical, fluorescence polarization, FP-Rh probe, triplicate; shares compounds with SIAE inh; SIAE FP-Rh activity-based probe; inhibition, % at 9.66 µM; 13% of 2,300 active;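 active = mean inhibition of the replicates above the hit cutoff set in the primary screen, cut at about 17% in these data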;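 note: 0% = SIAE with DMSO and probe and 100% = probe without SIAE; inhibitors lower polarization as more probe stays unbound to SIAE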
# * = called active by the depositor; x = no result given.
SMILES,RBBP9 inhibitor,SIAE inh,GSTO1 inh,PAD4 inh,PRMT1 FP inh,SIAE inh conf
CC(C)C(=O)Nc1c(-c2ccccc2)c(=O)c2ccccc2n1C,-10,0,5,0,-4,x
Brc1ccc2nc(-c3ccncc3)c(NC3CCCC3)n2c1,3,19*,8,-2,4,2
S=c1[nH]nc(-c2ccncc2)n1/N=C/C=C/c1ccco1,0,19*,12,2,17,2
Cc1cc2cc(CNC(=O)Nc3ccc(Cl)c(Cl)c3)ccc2n1C,-12,33*,-5,-2,5,-9
CCOC(=O)c1[nH]c(=S)n(Cc2ccccc2)c1C(=O)OCC,x,5,x,x,7,x
Cn1cnc(S(=O)(=O)Nc2ccccc2C(=O)NCC2CC2)c1,-11,17*,6,2,0,4
O=C(/C=C(\Nc1ccc(Cl)c(Cl)c1)c1ccccc1)c1ccccc1,x,1,x,x,0,x
CN(C(=O)Nc1ccccc1)C1CCS(=O)(=O)C1 (stereo not drawn),3,-5,11,0,1,x

# Compound activity: PubChem, The Scripps Research Institute Molecular Screening Center
